The text below walks through data of ChEMBL document CHEMBL3045292, “Synthesis and herbicidal activity of 2-(7-fluoro-3-oxo- 3,4-dihydro-2H-benzo[b][1,4]oxazin-6-yl)isoindoline-1,3-diones” (J Agric Food Chem, 2005).

Assay [1] has as its system Abutilon theophrasti. As to the kind of experiment: Herbicidal activity against Abutilon theophrasti (velvetleaf) assessed as weed growth inhibition at 75 g/ha pre-emergence treatment […]. The class given is functional. Conditions: read-out: GI. The method in brief:
(§1)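 Pot-grown plants in the greenhouse, in clay soil (pH 6.5, 1.6% organic matter, 37.3% clay, CEC 12.1 cmol/kg). Compound was made up as a 100 g/L emulsified concentrate (DMF, Tween-80), diluted in water and sprayed at 75 g ai/ha. Pre-emergence spraying was 24 h after sowing; post-emergence at two-leaf (dicots) or one-leaf (monocots) stage. Untreated and DMF controls. Percent growth inhibition scored visually 15 days post-treatment.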

Assay [2] concerns Amaranthus blitum. The assay can be described thus: Herbicidal activity against Amaranthus blitum assessed as weed growth inhibition at 75 g/ha post-emergence treatment […]. Type of assay: functional. Particulars: read-out: GI. The method in brief:
as §1

Assay [3] deals with Setaria viridis. As to the kind of experiment: Herbicidal activity against Setaria viridis (green foxtail) assessed as weed growth inhibition at 75 g/ha post-emergence treatment […]. Type of assay: functional. Particulars: read-out: GI. In short, it runs like this: as §1
The subject of assay [4] is Setaria viridis. As to the kind of experiment: Herbicidal activity against Setaria viridis (green foxtail) assessed as weed growth inhibition at 75 g/ha pre-emergence treatment […]. The class given is functional. Particulars: read-out: GI. The method in brief: as §1
In assay [5] the test system is Amaranthus blitum. The assay can be described thus: Herbicidal activity against Amaranthus blitum assessed as weed growth inhibition at 75 g/ha pre-emergence treatment […]. Type of assay: functional. Conditions: read-out: GI. In short, it runs like this: as §1
For assay [6], the system named is Digitaria sanguinalis. As to the kind of experiment: Herbicidal activity against crabgrass Digitaria sanguinalis(hairy crabgrass) assessed as weed growth inhibition at 75 g/ha post-emergence treatment […]. The class given is functional. Particulars: read-out: GI. In short, it runs like this:
as §1

Assay [7] has as its system Digitaria sanguinalis. The assay can be described thus: Herbicidal activity against crabgrass Digitaria sanguinalis(hairy crabgrass) assessed as weed growth inhibition at post-emergence treatment […]. The class given is functional, organism-based. The method in brief:
as §1

Assay [8] relates to Chenopodium album. As to the kind of experiment: Herbicidal activity against fat hen Chenopodium album assessed as weed growth inhibition at 75 g/ha pre-emergence treatment […]. The class given is functional. Conditions: read-out: GI. The method in brief: as §1
Assay [9] relates to Abutilon theophrasti. As to the kind of experiment: Herbicidal activity against Abutilon theophrasti (velvetleaf) assessed as weed growth inhibition at 75 g/ha post-emergence treatment […]. Particulars: read-out: GI. The class given is functional. In short, it runs like this:
as §1

Assay [10] relates to Echinochloa crus-galli. The assay can be described thus: Herbicidal activity against Echinochloa crus-galli (barnyard grass) (barnyard grass) assessed as weed growth inhibition at 75 g/ha pre-emergence treatment […]. Conditions: read-out: GI. Type of assay: functional. The method in brief: as §1
For assay [11], the system named is Digitaria sanguinalis. As to the kind of experiment: Herbicidal activity against crabgrass Digitaria sanguinalis(hairy crabgrass) assessed as weed growth inhibition at 75 g/ha pre-emergence treatment […]. Type of assay: functional. Particulars: read-out: GI. The method in brief:
as §1

Assay [12] concerns Chenopodium album. The assay can be described thus: Herbicidal activity against fat hen Chenopodium album assessed as weed growth inhibition at 75 g/ha post-emergence treatment […]. The class given is functional. Conditions: read-out: GI. The method in brief: as §1
The subject of assay [13] is Abutilon theophrasti. The assay can be described thus: Herbicidal activity against Abutilon theophrasti (velvetleaf) assessed as weed growth inhibition at post-emergence treatment […]. Type of assay: functional, organism-based. In short, it runs like this: as §1
In assay [14] the test system is Echinochloa crus-galli. As to the kind of experiment: Herbicidal activity against Echinochloa crus-galli (barnyard grass) (barnyard grass) assessed as weed growth inhibition at 75 g/ha post-emergence treatment […]. Type of assay: functional. Particulars: read-out: GI. The method in brief:
as §1

Take `O=C1COc2cc(F)c(N3C(=O)c4ccccc4C3=O)cc2N1CC#CI`: the inhibition of growth at 75 g/ha with Abutilon theophrasti [1] was more than 80%; with Amaranthus blitum [2], more than 80%; in the assay with Setaria viridis [3] it was 50%; in the assay with Setaria viridis [4], 50%; with Amaranthus blitum [5], more than 80%; in the assay on Digitaria sanguinalis [6], 50%. Also, the inhibition of growth at 75 g/ha was more than 80% in the assay with Chenopodium album [8]; more than 80% with Abutilon theophrasti [9]; less than 50% in the assay on Echinochloa crus-galli [10]; more than 80% in the assay on Digitaria sanguinalis [11]; more than 80% in the assay with Chenopodium album [12]; less than 50% with Echinochloa crus-galli [14]. In addition, the values for the IC50 in the assay on Digitaria sanguinalis [7] and with Abutilon theophrasti [13] were 68 g/ha and 3.9 g/ha, respectively.

As for `O=C1COc2cc(F)c(N3C(=O)c4ccccc4C3=O)cc2N1CC#CBr`, the inhibition of growth at 75 g/ha in the assay on Abutilon theophrasti [1], in the assay with Amaranthus blitum [2], in the assay with Setaria viridis [3], in the assay on Setaria viridis [4], with Amaranthus blitum [5] and in the assay with Digitaria sanguinalis [6] was less than 50% throughout. For the same molecule, the inhibition of growth at 75 g/ha in the assay on Chenopodium album [8], in the assay on Abutilon theophrasti [9], in the assay with Echinochloa crus-galli [10], with Digitaria sanguinalis [11], with Chenopodium album [12] and in the assay with Echinochloa crus-galli [14] was less than 50% in each case. Moreover, the IC50 in the assay with Digitaria sanguinalis [7] is reported as 314 g/ha; with Abutilon theophrasti [13], 121 g/ha.

As for `C#CCN1C(=O)COc2cc(F)c(N3C(=O)c4cccc(F)c4C3=O)cc21`, the inhibition of growth at 75 g/ha in the assay with Abutilon theophrasti [1], in the assay on Amaranthus blitum [2], in the assay with Setaria viridis [3], in the assay on Setaria viridis [4], in the assay with Amaranthus blitum [5] and in the assay with Digitaria sanguinalis [6] was more than 80% each time. The inhibition of growth at 75 g/ha in the assay on Chenopodium album [8], in the assay on Abutilon theophrasti [9], with Echinochloa crus-galli [10], in the assay with Digitaria sanguinalis [11], in the assay on Chenopodium album [12] and with Echinochloa crus-galli [14] was more than 80% in each case. Further, the IC50 in the assay with Digitaria sanguinalis [7] was 20 g/ha; in the assay with Abutilon theophrasti [13] it was 23 g/ha.

For `C#CCN1C(=O)COc2cc(F)c(N3C(=O)c4cccc(C)c4C3=O)cc21`, the inhibition of growth at 75 g/ha in the assay with Abutilon theophrasti [1] is less than 50%; with Amaranthus blitum [2], less than 50%; in the assay with Setaria viridis [3], less than 50%; in the assay on Setaria viridis [4], less than 50%; in the assay on Amaranthus blitum [5], less than 50%; in the assay with Digitaria sanguinalis [6], 50%. Moreover, the inhibition of growth at 75 g/ha with Chenopodium album [8] was less than 50%; in the assay with Abutilon theophrasti [9], less than 50%; in the assay on Echinochloa crus-galli [10], less than 50%; in the assay with Digitaria sanguinalis [11] it was less than 50%; in the assay on Chenopodium album [12], less than 50%; with Echinochloa crus-galli [14] it was 50%. Moreover, the values for the IC50 in the assay with Digitaria sanguinalis [7] and in the assay with Abutilon theophrasti [13] were 63 g/ha and 87 g/ha, respectively.

`N#CCN1C(=O)COc2cc(F)c(N3C(=O)c4ccccc4C3=O)cc21`: the inhibition of growth at 75 g/ha with Abutilon theophrasti [1] is less than 50%; in the assay with Amaranthus blitum [2], less than 50%; in the assay with Setaria viridis [3], less than 50%; in the assay with Setaria viridis [4], less than 50%; with Amaranthus blitum [5] it was less than 50%; in the assay with Digitaria sanguinalis [6], 50%. Moreover, the inhibition of growth at 75 g/ha with Chenopodium album [8], in the assay with Abutilon theophrasti [9], with Echinochloa crus-galli [10], with Digitaria sanguinalis [11], in the assay with Chenopodium album [12] and in the assay on Echinochloa crus-galli [14] was less than 50% in each case. Also, the IC50 with Digitaria sanguinalis [7] turned out to be 57 g/ha; in the assay with Abutilon theophrasti [13], 92 g/ha.

`C#CCN1C(=O)COc2cc(F)c(N3C(=O)c4ccccc4C3=O)cc21`: the inhibition of growth at 75 g/ha was more than 80% with Abutilon theophrasti [1]; more than 80% with Amaranthus blitum [2]; more than 80% in the assay on Setaria viridis [3]; less than 50% in the assay on Setaria viridis [4]; more than 80% in the assay with Amaranthus blitum [5]; more than 80% with Digitaria sanguinalis [6]. The inhibition of growth at 75 g/ha in the assay with Chenopodium album [8] is more than 80%; in the assay on Abutilon theophrasti [9] it was more than 80%; with Echinochloa crus-galli [10], less than 50%; in the assay with Digitaria sanguinalis [11], more than 80%; in the assay on Chenopodium album [12], more than 80%; in the assay with Echinochloa crus-galli [14], more than 80%. Also, the IC50 with Digitaria sanguinalis [7] is on record as 17 g/ha; in the assay with Abutilon theophrasti [13], 7.5 g/ha.

As for `C#CCN1C(=O)COc2cc(F)c(N3C(=O)c4ccc(C)cc4C3=O)cc21`, the inhibition of growth at 75 g/ha in the assay with Abutilon theophrasti [1] was less than 50%; with Amaranthus blitum [2] it was more than 80%; in the assay on Setaria viridis [3] it was less than 50%; with Setaria viridis [4], less than 50%; in the assay with Amaranthus blitum [5], less than 50%; in the assay with Digitaria sanguinalis [6] it was more than 80%. Moreover, the inhibition of growth at 75 g/ha with Chenopodium album [8] is less than 50%; in the assay with Abutilon theophrasti [9], more than 80%; in the assay with Echinochloa crus-galli [10], less than 50%; in the assay on Digitaria sanguinalis [11] it was less than 50%; in the assay on Chenopodium album [12] it was more than 80%; with Echinochloa crus-galli [14] it was 50%. Also, the IC50 in the assay with Digitaria sanguinalis [7] stood at 31 g/ha; in the assay on Abutilon theophrasti [13] it was 28 g/ha.
